In experiment [1] the target is T1, Neuropeptide Y receptor type 4 (Homo sapiens, UniProt P50391). Kind of experiment: Allosteric antagonist activity at […]-tagged human NPY4R expressed in COS7 cells co-expressing Gqi5-alpha assessed as inhibition of PP-induced inositol phosphate accumulation by IP-one assay. Format: functional, cell-based. Particulars: filed as allosteric antagonist. In short, it runs like this: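 IP-One Gq HTRF assay in COS7 cells stably expressing Y4R-eYFP and Δ6Gαqi4myr, 8000 cells/well seeded overnight. Compound or DMSO added, then PP stimulation in HBSS + 20 mM LiCl for 1 h at 37 °C. Cells lysed with kit antibody reagents. Emission read at 665 and 620 nm.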
T1 sequence (P50391 whole entry): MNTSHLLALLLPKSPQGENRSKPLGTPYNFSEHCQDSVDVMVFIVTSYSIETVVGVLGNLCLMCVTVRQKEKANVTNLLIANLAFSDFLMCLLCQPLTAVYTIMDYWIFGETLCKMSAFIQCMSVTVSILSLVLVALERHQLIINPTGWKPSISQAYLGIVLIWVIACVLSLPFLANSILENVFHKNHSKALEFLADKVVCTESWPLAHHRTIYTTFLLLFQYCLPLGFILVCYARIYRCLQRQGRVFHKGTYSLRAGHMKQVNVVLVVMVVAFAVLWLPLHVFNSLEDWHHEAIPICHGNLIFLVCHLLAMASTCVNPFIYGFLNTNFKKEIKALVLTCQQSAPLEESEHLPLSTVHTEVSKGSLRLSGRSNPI

Experiment [2] addresses T2, Neuropeptide Y receptor type 2 (Mus musculus) (UniProt P97295).
T2 sequence (whole entry): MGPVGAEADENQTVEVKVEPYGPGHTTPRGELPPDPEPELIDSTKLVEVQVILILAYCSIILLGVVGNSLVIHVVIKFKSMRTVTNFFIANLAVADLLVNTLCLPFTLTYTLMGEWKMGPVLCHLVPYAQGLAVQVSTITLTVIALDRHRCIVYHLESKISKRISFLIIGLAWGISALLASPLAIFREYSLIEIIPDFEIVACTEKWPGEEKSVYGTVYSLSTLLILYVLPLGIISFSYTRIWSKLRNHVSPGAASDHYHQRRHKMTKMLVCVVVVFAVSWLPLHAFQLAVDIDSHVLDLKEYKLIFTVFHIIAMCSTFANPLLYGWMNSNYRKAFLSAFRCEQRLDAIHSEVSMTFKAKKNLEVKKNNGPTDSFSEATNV
Nature of the experiment: Allosteric antagonist activity at NPY2R in mouse descending colon mucosa assessed as reduction in PYY-induced ion transport at 0.3 to 30 uM by electrophysiology. To be noted: dose 0.3-30 µM.

The test system of experiment [3] is COS7. Nature of the experiment: Allosteric antagonist activity at human NPY4R S3.28 position mutant expressed in COS7 cells co-expressing Gqi5-alpha assessed as inhibition of PP-induced Ca2+ flux by Fluo-2 AM dye based fluorescent assay. Format: cell-based. In short, it runs like this: (§1)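 COS7 cells transiently cotransfected overnight with 3 μg receptor-eYFP variant plasmid and 1 μg Δ6Gαqi4myr, reseeded next day. Fluo2-AM (2.4 μM) Ca²⁺ assay in HBSS/HEPES/probenecid pH 7.4. Compound concentration series added after 20 s baseline, PP at EC80 added 110 s later. Responses as x-fold over basal, normalized to 1 μM PP. N ≥ 3.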

In experiment [4] the target is T1, Neuropeptide Y receptor type 4. Nature of the experiment: Allosteric antagonist activity at […]-tagged human NPY4R expressed in COS7 cells co-expressing Gqi5-alpha assessed as inhibition of PP-induced Ca2+ flux by Fluo-2 AM dye based fluorescent assay. It is filed as functional, cell-based. Particulars: filed as allosteric antagonist. For orientation: A change in cytosolic calcium serves as a functional read-out for many receptors and channels.

For experiment [5], the system named is COS7. Nature of the experiment: Allosteric antagonist activity at human NPY4R Q2.58 position mutant expressed in COS7 cells co-expressing Gqi5-alpha assessed as inhibition of PP-induced Ca2+ flux by Fluo-2 AM dye based fluorescent assay. Format: cell-based. The method, boiled down:
as §1

Experiment [6] concerns COS7. Kind of experiment: Allosteric antagonist activity at human NPY4R Q3.32 position mutant expressed in COS7 cells co-expressing Gqi5-alpha assessed as inhibition of PP-induced Ca2+ flux by Fluo-2 AM dye based fluorescent assay. Format: cell-based. In short, it runs like this:
as §1

For experiment [7], the target named is T3, Neuropeptide Y receptor type 1 (Mus musculus) (UniProt Q04573).
T3 sequence (whole entry): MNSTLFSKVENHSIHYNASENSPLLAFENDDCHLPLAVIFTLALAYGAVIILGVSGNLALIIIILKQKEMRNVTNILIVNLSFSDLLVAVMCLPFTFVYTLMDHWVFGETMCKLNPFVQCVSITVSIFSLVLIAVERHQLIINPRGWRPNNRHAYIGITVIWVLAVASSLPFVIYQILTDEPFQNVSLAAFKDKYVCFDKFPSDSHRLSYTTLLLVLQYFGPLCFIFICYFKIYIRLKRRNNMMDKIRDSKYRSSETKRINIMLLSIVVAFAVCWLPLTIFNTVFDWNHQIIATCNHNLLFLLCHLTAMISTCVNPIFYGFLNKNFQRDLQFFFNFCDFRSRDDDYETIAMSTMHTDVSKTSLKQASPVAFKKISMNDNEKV
Nature of the experiment: Allosteric antagonist activity at NPY1R in mouse descending colon mucosa assessed as reduction in PYY-induced ion transport at 30 uM by electrophysiology.

The test system of experiment [8] is COS7. Kind of experiment: Allosteric antagonist activity at human NPY4R F4.60 position mutant expressed in COS7 cells co-expressing Gqi5-alpha assessed as inhibition of PP-induced Ca2+ flux by Fluo-2 AM dye based fluorescent assay. It is filed as cell-based. The method, boiled down:
as §1

Experiment [9] has as its system COS7. Kind of experiment: Allosteric antagonist activity at human NPY4R T2.61 position mutant expressed in COS7 cells co-expressing Gqi5-alpha assessed as inhibition of PP-induced Ca2+ flux by Fluo-2 AM dye based fluorescent assay. It is filed as cell-based. In short, it runs like this:
as §1

The target in experiment [10] is T1, Neuropeptide Y receptor type 4. Kind of experiment: Allosteric antagonist activity at […]-tagged human NPY4R expressed in COS7 cells co-expressing Gqi5-alpha assessed as inhibition of PP-induced Ca2+ flux by Fluo-2 AM dye based fluorescent assay relative to control. To be noted: read-out: IC50. Format: functional, cell-based.
Experiment [11] has as its system COS7. Kind of experiment: Allosteric antagonist activity at human NPY4R W2.70 position mutant expressed in COS7 cells co-expressing Gqi5-alpha assessed as inhibition of PP-induced Ca2+ flux by Fluo-2 AM dye based fluorescent assay. Format: cell-based. In short, it runs like this:
as §1

The test system of experiment [12] is COS7. Nature of the experiment: Allosteric antagonist activity at human NPY4R L7.36 position mutant expressed in COS7 cells co-expressing Gqi5-alpha assessed as inhibition of PP-induced Ca2+ flux by Fluo-2 AM dye based fluorescent assay. Format: cell-based. The method, boiled down:
as §1

The subject of experiment [13] is COS7. Kind of experiment: Allosteric antagonist activity at human NPY4R Y1.39 position mutant expressed in COS7 cells co-expressing Gqi5-alpha assessed as inhibition of PP-induced Ca2+ flux by Fluo-2 AM dye based fluorescent assay. Format: cell-based. Particulars: dose 15.0 µM. In short, it runs like this:
as §1

In experiment [14] the test system is COS7. Nature of the experiment: Allosteric antagonist activity at human NPY4R A3.29 position mutant expressed in COS7 cells co-expressing Gqi5-alpha assessed as inhibition of PP-induced Ca2+ flux by Fluo-2 AM dye based fluorescent assay. Format: cell-based. In short, it runs like this:
as §1

Experiment [15] deals with COS7. Kind of experiment: Allosteric antagonist activity at human NPY4R F7.35 position mutant expressed in COS7 cells co-expressing Gqi5-alpha assessed as inhibition of PP-induced Ca2+ flux by Fluo-2 AM dye based fluorescent assay. Format: cell-based. The method, boiled down:
as §1

In experiment [16] the target is T4, Neuropeptide Y receptor type 5 (Mus musculus) (UniProt O70342).
T4 sequence (whole entry): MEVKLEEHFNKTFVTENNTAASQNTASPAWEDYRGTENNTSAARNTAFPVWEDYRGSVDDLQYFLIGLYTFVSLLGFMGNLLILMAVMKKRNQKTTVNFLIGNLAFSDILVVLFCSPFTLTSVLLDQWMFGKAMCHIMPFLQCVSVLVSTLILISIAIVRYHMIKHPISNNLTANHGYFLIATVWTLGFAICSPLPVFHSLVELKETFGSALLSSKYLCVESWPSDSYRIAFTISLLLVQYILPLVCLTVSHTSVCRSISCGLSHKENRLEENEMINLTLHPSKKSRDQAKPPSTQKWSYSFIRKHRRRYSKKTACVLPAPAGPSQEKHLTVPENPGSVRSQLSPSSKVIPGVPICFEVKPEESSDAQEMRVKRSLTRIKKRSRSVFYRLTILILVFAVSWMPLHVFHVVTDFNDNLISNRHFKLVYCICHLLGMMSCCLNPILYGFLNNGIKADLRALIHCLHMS
Nature of the experiment: Allosteric antagonist activity at NPY5R in mouse descending colon mucosa assessed as reduction in rPP-induced ion transport at 30 uM by electrophysiology. The method, boiled down:
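Mouse descending colon mucosae (0.14 cm² exposed) in Ussing chambers, Krebs−Henseleit both sides, oxygenated, 37 °C, voltage-clamped at 0 mV. After stable basal Isc (20 min), DMSO (0.3%) or antagonist 300 nM–30 μM added basolaterally, then VIP 10 nM (10−15 min), then rPP 30 nM to lower Isc, then PYY 10 nM 15 min later. Isc changes pooled, mean ± SEM, N = 5.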

Experiment [17] has as its target T3, Neuropeptide Y receptor type 1 (Mus musculus). Nature of the experiment: Allosteric antagonist activity at NPY1R in mouse descending colon mucosa assessed as reduction in PYY-induced ion transport at 0.3 to 30 uM by electrophysiology. To be noted: dose 0.3-30 µM.
In experiment [18] the test system is COS7. Kind of experiment: Allosteric antagonist activity at human NPY4R Y2.64 position mutant expressed in COS7 cells co-expressing Gqi5-alpha assessed as inhibition of PP-induced Ca2+ flux by Fluo-2 AM dye based fluorescent assay. Format: cell-based. In short, it runs like this:
as §1

Experiment [19] deals with Neuropeptide Y receptor type 4 (Mus musculus). Nature of the experiment: Allosteric antagonist activity at NPY4R in mouse descending colon mucosa assessed as reduction in rPP-induced ion transport by electrophysiology.
In experiment [20] the target is T2, Neuropeptide Y receptor type 2 (Mus musculus). Nature of the experiment: Allosteric antagonist activity at NPY2R in mouse descending colon mucosa assessed as reduction in PYY-induced ion transport at 30 uM by electrophysiology.

Each structure is given as a SMILES string. Calls of active or inactive are those of the source. No cut-off for these calls is given here.

By Kb is commonly meant the affinity of an antagonist, worked out from how it opposes an agonist. Usually pKb stands for −log10 of the Kb, conventionally taken in molar units. By IC50 is commonly meant the concentration at which inhibition is half-maximal. As for `CS(=O)(=O)N1CCCC[C@H]1C(=O)Nc1nc2cc3c(cc2s1)OCCO3`, the inhibition entry in experiment [1] was “Active”. In addition, the inhibition result (in experiment [2]; in the experiment on COS7 [3]; in the experiment with COS7 [5]; in the experiment with COS7 [6]; in [7]; in the experiment with COS7 [8]) was “inactive” throughout. Also, the inhibition result in the experiment on COS7 [9], in the experiment on COS7 [11], in the experiment on COS7 [12], with COS7 [13], with COS7 [14] and in the experiment with COS7 [15] was “inactive” each time. In addition, the inhibition result (in experiment [16]; in experiment [17]; in the experiment on COS7 [18]; in experiment [20]) was “inactive” in each case. In addition, the Kb in [4] came to 380 nM. The inhibition entry in experiment [4] and in [19] (filed as allosteric antagonist) was “Dose-dependent effect” in each case. The pKb in experiment [4] was 6.4. For the same compound, the figures for the IC50 in experiment [10] and in experiment [19] were 2700 nM and 3800 nM, respectively.

Values taken from ChEMBL document CHEMBL4732214, “Highly Selective Y Receptor Antagonist Binds in an Allosteric Binding Pocket” (J Med Chem, 2021).
